Test results as given in ChEMBL document CHEMBL1156919, “Synthesis and induction of apoptosis signaling pathway of ent-kaurane derivatives” (Bioorg Med Chem, 2010).
Calls of active or inactive are those of the source. No cut-off for these calls is given here.

How the values were obtained:
RAW264.7 [1] = assay: Induction of apoptosis in mouse RAW264.7 cells assessed as caspase 8 activation at 5 uM after 24 hrs by fluorimetry; format: functional, cell-based
Summary of the method: (§1)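 RAW cells treated with 5 μM for 24 h, with or without 40 μM z-VAD. Caspase activity read fluorimetrically in cytosolic extracts. Substrates: Ac-DEVD-AMC for caspase-3, Ac-IETD-AFC for caspase-8, Ac-LEHD-AFC for caspase-9. Means ± SD of three independent experiments run in triplicate.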

RAW264.7 [2] = assay: Decrease in Bcl-xl protein expression in mouse RAW264.7 cells at 5 uM by Western blot; format: functional, cell-based
Summary of the method: (§2)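 RAW 264.7 cells incubated with 5 μM and sampled at several time points. Cytosolic extracts run on SDS–PAGE (10–15% gels) and blotted to PVDF. Probed for p53, Bax, Bcl-2, Bcl-xl, XIAP, IAP-1 and IAP-2, then HRP secondary and chemiluminescence. β-actin served as loading control. Protein measured by Bio-Rad assay.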

RAW264.7 [3] = assay: Induction of apoptosis in mouse RAW264.7 cells assessed as caspase 9 activation at 5 uM after 24 hrs by fluorimetry; format: functional, cell-based; summary of the method: as §1
HeLa = assay: Cytotoxicity against human HeLa cells assessed as reduction in cell viability after 24 hrs by MTT assay; format: functional, cell-based
Summary of the method: (§3)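 Cancer cells kept in DMEM with 10% FBS, L-glutamine and antibiotics. Exposed to 1–100 μM for 24 h, then MTT at 37 °C for 4 h. Formazan dissolved in DMSO and read at 540 nm. Triplicate wells, at least three independent experiments. Viability reduction expressed against untreated cultures. IC50 is the concentration giving 50% loss of viability.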

RAW264.7 [4] = assay: Induction of apoptosis in mouse RAW264.7 cells assessed as caspase 9 activation at 5 uM in presence of 40 uM caspase inhibitor z-VAD after 24 hrs by fluorimetric assay; format: functional, cell-based; summary of the method: as §1
RAW264.7 [5] = assay: Induction of apoptosis in mouse RAW264.7 cells assessed as caspase 3 activation at 5 uM after 24 hrs by fluorimetry; format: functional, cell-based; summary of the method: as §1
RAW264.7 [6] = assay: Increase in p53 protein expression in mouse RAW264.7 cells at 5 uM by Western blot; format: functional, cell-based; summary of the method: as §2
RAW264.7 [7] = assay: Induction of apoptosis in mouse RAW264.7 cells assessed as caspase 8 activation at 5 uM in presence of 40 uM caspase inhibitor z-VAD after 24 hrs by fluorimetric assay; format: functional, cell-based; summary of the method: as §1
RAW264.7 [8] = assay: Decrease in IAP protein expression in mouse RAW264.7 cells at 5 uM by Western blot; format: functional, cell-based; summary of the method: as §2
RAW264.7 [9] = assay: Induction of apoptosis in mouse RAW264.7 cells at 5 uM in presence of 40 uM caspase inhibitor z-VAD after 24 hrs by flow cytometry; format: functional, cell-based
Summary of the method: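 RAW 264.7 cells given 5 μM for 24 h, with or without 40 μM z-VAD. Stained with 0.005% (w/v) PI and analysed by flow cytometry. Apoptotic percentage taken from a forward scatter versus PI fluorescence dot plot. Three independent experiments in triplicate, means ± SD.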

RAW264.7 [10] = assay: Increase in Bax protein expression in mouse RAW264.7 cells at 5 uM by Western blot; format: functional, cell-based; summary of the method: as §2
[11] = Toxicity in thioglycolate-induced mouse peritoneal macrophages assessed as induction of apoptosis after 24 hrs by flow cytometry; format: cell-based; settings: peritoneal macrophage cell
Summary of the method: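 Peritoneal macrophages collected from thioglycolate-injected mice and treated across a concentration range for 24 h. Stained with PI and analysed by flow cytometry for apoptotic percentage. Means ± SD of three independent experiments done in duplicate.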

HepG2 = assay: Cytotoxicity against human HepG2 cells assessed as reduction in cell viability after 24 hrs by MTT assay; format: functional, cell-based; settings: HepG2, 24 h; summary of the method: as §3
RAW264.7 [12] = assay: Induction of apoptosis in mouse RAW264.7 cells at 1 to 25 uM after 24 hrs by flow cytometry; format: functional, cell-based
Summary of the method: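 RAW 264.7 cells exposed to 1–25 μM for 24 h. Stained with 0.005% (w/v) propidium iodide and analysed at once by flow cytometry. Apoptotic and necrotic fractions taken from a forward scatter versus PI fluorescence dot plot. Means ± SD of three independent experiments in triplicate.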

RAW264.7 [13] = assay: Cytotoxicity against mouse RAW264.7 cells assessed as reduction in cell viability after 24 hrs by MTT assay; format: functional, cell-based; settings: RAW264.7, 24 h
Summary of the method: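 RAW 264.7 mouse macrophage line kept in RPMI 1640 with 10% FBS, L-glutamine and antibiotics. Treated with 1–100 μM for 24 h, then MTT at 37 °C for 4 h. Formazan taken up in DMSO and read at 540 nm. Triplicate, at least three independent experiments. IC50 is the concentration giving 50% loss of viability relative to untreated cells.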

[14] = Toxicity in thioglycolate-induced mouse peritoneal macrophages assessed as reduction in cell viability after 24 hrs by MTT assay; format: cell-based; settings: peritoneal macrophage cell
Summary of the method: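 Primary peritoneal macrophages from thioglycolate-injected mice exposed to a range of concentrations for 24 h. Viability read by MTT at 37 °C for 4 h, formazan dissolved in DMSO, absorbance at 540 nm. Three independent experiments in duplicate, means ± SD.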

RAW264.7 [15] = assay: Decrease in Bcl-2 protein expression in mouse RAW264.7 cells at 5 uM by Western blot; format: functional, cell-based; summary of the method: as §2
RAW264.7 [16] = assay: Induction of apoptosis in mouse RAW264.7 cells assessed as caspase 3 activation at 5 uM in presence of 40 uM caspase inhibitor z-VAD after 24 hrs by fluorimetric assay; format: functional, cell-based; summary of the method: as §1
HT-29 = assay: Cytotoxicity against human HT-29 cells assessed as reduction in cell viability after 24 hrs by MTT assay; format: functional, cell-based; settings: HT-29, 24 h; summary of the method: as §3

SMILES: C=C1[C@H]2CC3=C([C@H](C2)[C@@H]1O)[C@]1(C)CCC[C@@](C)(C(=O)OC)[C@H]1CC3
- Activity (RAW264.7 [1]): Active
- Activity (RAW264.7 [2]): Active
- Activity (RAW264.7 [3]): Active
- IC50 (HeLa): > 100 µM
- Activity (RAW264.7 [4]): inactive
- Activity (RAW264.7 [5]): Active
- Activity (RAW264.7 [6]): Active
- Activity (RAW264.7 [7]): inactive
- Activity (RAW264.7 [8]): Active
- Activity (RAW264.7 [9]): inactive
- Activity (RAW264.7 [10]): Active
- Activity [11]: Non-toxic
- IC50 (HepG2): > 100 µM
- Activity (RAW264.7 [12]): Active
- IC50 (RAW264.7 [13]): 5 µM
- Activity [14]: Non-toxic
- Activity (RAW264.7 [15]): Active
- Activity (RAW264.7 [16]): inactive
- IC50 (HT-29): > 100 µM

SMILES: COC(=O)[C@]1(C)CCCC2(C)[C@@H]3CC[C@@H]4C[C@@]3(CC[C@@H]21)C[C@@]41CO1 (stereo partly specified)
- IC50 (RAW264.7 [13]): > 100 µM

SMILES: C=C1C[C@@]23CC[C@@H]4[C@](C)(C(=O)OC)CCC[C@@]4(C)C2=CC[C@@H]1C3 [GRANDIFLORENIC ACID METHYL ESTER]
- IC50 (RAW264.7 [13]): 35 µM

SMILES: COC(=O)[C@]1(C)CCCC2(C)[C@@H]3CC[C@@H]4C[C@@]3(CC[C@@H]21)C[C@]41CO1 (stereo partly specified)
- IC50 (RAW264.7 [13]): > 100 µM

SMILES: COC(=O)[C@]1(C)CCC[C@@]2(C)[C@@H]3CC[C@@H]4C[C@@]3(CC[C@@H]21)C(=O)[C@H]4CCc1ccccc1
- IC50 (RAW264.7 [13]): > 100 µM

SMILES: COC(=O)[C@]1(C)CCC[C@@]2(C)[C@@H]3CC[C@@H]4C[C@@]3(CC[C@@H]21)C[C@@]4(C)Cl
- IC50 (RAW264.7 [13]): > 100 µM

SMILES: COC(=O)[C@]1(C)CCC[C@@]2(C)[C@@H]3CC[C@@H]4C[C@]3(C=C4C=O)CC[C@@H]21
- IC50 (RAW264.7 [13]): 25 µM

SMILES: COC(=O)[C@]1(C)CCC[C@@]2(C)[C@@H]3CC[C@@H]4C[C@@]3(CC[C@@H]21)C[C@]4(O)CO
- IC50 (RAW264.7 [13]): 10 µM

SMILES: COC(=O)[C@]1(C)CCC[C@@]2(C)C3=CC[C@@H]4C[C@]3(C=C4C=O)CC[C@H]12
- Activity (RAW264.7 [2]): Active
- Activity (RAW264.7 [3]): Active
- IC50 (HeLa): 10 µM
- Activity (RAW264.7 [4]): inactive
- Activity (RAW264.7 [5]): Active
- Activity (RAW264.7 [6]): Active
- Activity (RAW264.7 [7]): inactive
- Activity (RAW264.7 [8]): Active
- Activity (RAW264.7 [9]): inactive
- Activity (RAW264.7 [10]): Active
- Activity [11]: Toxic
- IC50 (HepG2): 25 µM
- Activity (RAW264.7 [12]): Active
- IC50 (RAW264.7 [13]): 5 µM
- Activity [14]: Toxic
- Activity (RAW264.7 [15]): Active
- Activity (RAW264.7 [16]): inactive
- IC50 (HT-29): 40 µM

SMILES: C=C1C[C@@]23CC[C@H]4[C@@](C)(CCC[C@@]4(C)C(=O)OC)[C@@H]2CC[C@@H]1C3 [KAURENOIC ACID METHYL ESTER]
- IC50 (RAW264.7 [13]): 75 µM

SMILES: COC(=O)[C@]1(C)CCC[C@@]2(C)[C@@H]3CC[C@@H]4C[C@@]3(CC[C@@H]21)C[C@@]4(C)O
- IC50 (RAW264.7 [13]): 25 µM

SMILES: C=C1C[C@@]23CC[C@H]4[C@@](C)(CCC[C@@]4(C)C(=O)O)[C@@H]2CC[C@@H]1C3 [KAURENOIC ACID]
- IC50 (RAW264.7 [13]): > 100 µM

SMILES: C=C1[C@@H]2CC[C@H]3[C@]4(C)CCC[C@@](C)(C(=O)O)[C@H]4CC[C@]3(C2)[C@H]1OC(C)=O
- IC50 (RAW264.7 [13]): 25 µM

SMILES: C=C1C[C@@]23CC[C@@H]4[C@](C)(C(=O)OCc5ccccc5)CCC[C@@]4(C)C2=CC[C@@H]1C3 [GRANDIFLORENIC ACID BENZYL ESTER]
- IC50 (RAW264.7 [13]): 65 µM

SMILES: COC(=O)[C@]1(C)CCC[C@@]2(C)[C@@H]3CC[C@@H]4C[C@@]3(CC[C@@H]21)C[C@H]4C [DIHYDRO KAURENOIC ACID METHYL ESTER]
- IC50 (RAW264.7 [13]): 75 µM

SMILES: COC(=O)[C@]1(C)CCC[C@@]2(C)[C@@H]3CC[C@@H]4C[C@@]3(CC[C@@H]21)C(=O)C41CCN=N1 (stereo partly specified)
- IC50 (RAW264.7 [13]): 100 µM
